# Assay results taken from ChEMBL document CHEMBL3804761, “Synthesis of a stable and orally bioavailable englerin analogue” (Bioorg Med Chem Lett, 2016).
# What was measured:
# Format in all cases: functional
# MDA-MB-435 = assay: Growth inhibition of human MDA-MB-435 cells assessed as cell growth at 10 uM incubated for 48 hrs by sulforhodamine B assay relative to control; settings: MDA-MB-435, 48 h, read-out: Activity
# In short: (§1)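 Run in the standard NCI 60-cell-line screen. Cells were exposed to drug for two days, and the read-out was sulforhodamine B staining. Compound was tested at a single final concentration of 10 µM in every line, and results are reported as growth percent.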
# [1] = Growth inhibition of human MOLT4 cells incubated for 48 hrs by sulforhodamine B assay; settings: MOLT-4, 48 h
# In short: (§2)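 NCI 60-cell-line panel, standard protocol. Cells exposed to compound for two days, growth read by sulforhodamine B staining. Tested at five 10-fold dilutions, top concentration 100 µM, to give dose-response curves.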
# [2] = Growth inhibition of human TK10 cells assessed as cell growth at 10 uM incubated for 48 hrs by sulforhodamine B assay relative to control; settings: TK-10, 48 h, read-out: Activity
# In short: (§3)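 NCI 60-cell line standard protocol, one-dose screen: single final concentration 10 µM, 2-day drug exposure, sulforhodamine B (SRB) endpoint; read-out is growth percent relative to untreated control.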
# HT-29 = assay: Growth inhibition of human HT-29 cells assessed as cell growth at 10 uM incubated for 48 hrs by sulforhodamine B assay relative to control; settings: HT-29, 48 h, read-out: Activity; in short: as §1
# U-251 = assay: Growth inhibition of human U251 cells incubated for 48 hrs by sulforhodamine B assay; settings: U-251, 48 h
# In short: (§4)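 Tested in the standard NCI 60-cell-line protocol with two-day drug exposure and a sulforhodamine B endpoint. Compounds were first screened at a single final concentration of 10 µM, reported as growth percent. They were then run as five 10-fold dilutions starting from a high concentration of 100 µM to give dose-response curves.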
# [3] = Growth inhibition of human SNB19 cells assessed as cell growth at 10 uM incubated for 48 hrs by sulforhodamine B assay relative to control; settings: SNB-19, 48 h, read-out: Activity; in short: as §1
# [4] = Growth inhibition of human OVCAR3 cells incubated for 48 hrs by sulforhodamine B assay; settings: OVCAR-3, 48 h; in short: as §2
# 786-0 [5] = assay: Growth inhibition of human 786-0 cells assessed as cell growth at 10 uM incubated for 48 hrs by sulforhodamine B assay relative to control; settings: 786-0, 48 h, read-out: Activity; in short: as §1
# [6] = Growth inhibition of human UACC257 cells incubated for 48 hrs by sulforhodamine B assay; settings: UACC-257, 48 h; in short: as §4
# [7] = Growth inhibition of human HOP92 cells incubated for 48 hrs by sulforhodamine B assay; settings: HOP-92, 48 h; in short: as §2
# [8] = Growth inhibition of human COLO205 cells assessed as cell growth at 10 uM incubated for 48 hrs by sulforhodamine B assay relative to control; settings: COLO 205, 48 h, read-out: Activity; in short: as §1
# [9] = Growth inhibition of human HCT116 cells incubated for 48 hrs by sulforhodamine B assay; settings: HCT-116, 48 h; in short: as §2
# [10] = Growth inhibition of human OVCAR5 cells incubated for 48 hrs by sulforhodamine B assay; settings: OVCAR-5, 48 h; in short: as §2
# [11] = Growth inhibition of human UO31 cells incubated for 48 hrs by sulforhodamine B assay; settings: UO-31, 48 h; in short: as §4
# T47D = assay: Growth inhibition of human T47D cells assessed as cell growth at 10 uM incubated for 48 hrs by sulforhodamine B assay relative to control; settings: read-out: Activity; in short: as §3
# [12] = Growth inhibition of human MOLT4 cells assessed as cell growth at 10 uM incubated for 48 hrs by sulforhodamine B assay relative to control; settings: MOLT-4, 48 h, read-out: Activity; in short: as §1
# [13] = Growth inhibition of human IGROV1 cells incubated for 48 hrs by sulforhodamine B assay; settings: IGROV-1, 48 h; in short: as §2
# 786-0 [14] = assay: Growth inhibition of human 786-0 cells incubated for 48 hrs by sulforhodamine B assay; settings: 786-0, 48 h; in short: as §2
# SN12C = assay: Growth inhibition of human SN12C cells incubated for 48 hrs by sulforhodamine B assay; in short: as §4
# A498 = assay: Growth inhibition of human A498 cells incubated for 48 hrs by sulforhodamine B assay; settings: A498, 48 h
# [15] = Growth inhibition of human SKOV3 cells incubated for 48 hrs by sulforhodamine B assay; settings: SK-OV-3, 48 h; in short: as §4
# [16] = Growth inhibition of human UO31 cells assessed as cell growth at 10 uM incubated for 48 hrs by sulforhodamine B assay relative to control; settings: UO-31, 48 h, read-out: Activity; in short: as §3
# [17] = Growth inhibition of human SF268 cells assessed as cell growth at 10 uM incubated for 48 hrs by sulforhodamine B assay relative to control; settings: SF-268, 48 h, read-out: Activity; in short: as §1
# [18] = Growth inhibition of human SW620 cells incubated for 48 hrs by sulforhodamine B assay; settings: SW-620, 48 h; in short: as §4
# [19] = Growth inhibition of human LOXIMVI cells incubated for 48 hrs by sulforhodamine B assay; settings: LOX IMVI; in short: as §2
# [20] = Growth inhibition of human SNB19 cells incubated for 48 hrs by sulforhodamine B assay; settings: SNB-19, 48 h; in short: as §4
# MCF7 = assay: Growth inhibition of human MCF7 cells assessed as cell growth at 10 uM incubated for 48 hrs by sulforhodamine B assay relative to control; settings: MCF7, 48 h, read-out: Activity; in short: as §1
# [21] = read-out: pLC50 (the source's name) (converted)
compound,measurement,setting,value
CC(C)[C@@]12C[C@@H](NC(=O)CO)[C@@](C)(O1)[C@@H]1CC[C@@H](C)[C@H]1[C@@H]2OC(=O)c1ccc2ccccc2c1,growth at 10 µM,MDA-MB-435,94%
same,GI50,[1],18.6 µM
same,LC50,[1],89.1 µM
same,TGI,[1]; read-out: pTGI (converted),40.7 µM
same,growth at 10 µM,[2],102%
same,growth at 10 µM,HT-29,93.7%
same,GI50,U-251,16.2 µM
same,LC50 (concentration giving 50% net cell kill),U-251,56.2 µM
same,TGI,U-251; read-out: pTGI (converted),30.2 µM
same,growth at 10 µM,[3],97.2%
same,GI50,[4],17 µM
same,LC50,[4],57.5 µM
same,TGI,[4]; read-out: pTGI (converted),30.9 µM
same,growth at 10 µM,786-0 [5],85%
same,GI50,[6],16.2 µM
same,CC50,[6]; [21],64.6 µM
same,TGI,[6]; read-out: pTGI (converted),32.4 µM
same,GI50,[7],9.33 µM
same,LC50,[7],52.5 µM
same,TGI,[7]; read-out: pTGI (converted),22.9 µM
same,growth at 10 µM,[8],110%
same,GI50,[9],14.1 µM
same,LC50,[9],53.7 µM
same,TGI,[9]; read-out: pTGI (converted),27.5 µM
same,GI50,[10],15.5 µM
same,LC50,[10],55 µM
same,TGI,[10]; read-out: pTGI (converted),28.8 µM
same,GI50,[11],11.5 µM
same,CC50,[11]; [21],50.1 µM
same,TGI,[11]; read-out: pTGI (converted),24 µM
same,growth at 10 µM,T47D,67.9%
same,growth at 10 µM,[12],74.9%
same,GI50,[13],17.8 µM
same,CC50,[13]; [21],61.7 µM
same,TGI,[13]; read-out: pTGI (converted),33.1 µM
same,GI50,786-0 [14],13.8 µM
same,LC50,786-0 [14],56.2 µM
same,TGI,786-0 [14]; read-out: pTGI (converted),28.2 µM
same,GI50,SN12C,11 µM
same,CC50,SN12C; [21],55 µM
same,TGI,SN12C; read-out: pTGI (converted),24.5 µM
same,LC50,A498,29.5 µM
same,GI50,A498; read-out: GI50,1.62 µM
same,GI50,A498; read-out: pGI50 (converted),1.62 µM
same,TGI,A498; read-out: pTGI (converted),6.31 µM
same,GI50,[15],15.8 µM
same,LC50,[15],56.2 µM
same,TGI,[15]; read-out: pTGI (converted),30.2 µM
same,growth at 10 µM,[16],63.3%
same,growth at 10 µM,[17],79%
same,GI50,[18],16.6 µM
same,LC50 (50% lethal concentration),[18],72.4 µM
same,TGI,[18]; read-out: pTGI (converted),34.7 µM
same,GI50,[19],16.2 µM
same,LC50,[19],57.5 µM
same,TGI,[19]; read-out: pTGI (converted),30.2 µM
same,GI50,[20],16.2 µM
same,CC50,[20]; [21],60.3 µM
same,TGI,[20]; read-out: pTGI (converted),31.6 µM
same,growth at 10 µM,MCF7,75.4%
